Assay outcomes: PubChem BioAssay, several laboratories
Wee1 stabilizer: Wee1 degradation inhibitors, primary screen, cell-based, HeLa, Wee1K328M-luciferase, luminescence; Wee1-like protein kinase (Homo sapiens), P30291; HeLa Luc-Wee1K328M stability; 100% = proteasome inhibitor MG132 effect; reporter increase, % at 5 µM; hit rate 1.2% among 220,000; AID 1321, 2008;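 active = activation above the mean of all tested compounds plus 3 SD, set per screening run, cut at about 8.8% in these data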;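 note: cells exposed to compound for 20 h before luminescence read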
Target sequence (P30291 whole entry K328M): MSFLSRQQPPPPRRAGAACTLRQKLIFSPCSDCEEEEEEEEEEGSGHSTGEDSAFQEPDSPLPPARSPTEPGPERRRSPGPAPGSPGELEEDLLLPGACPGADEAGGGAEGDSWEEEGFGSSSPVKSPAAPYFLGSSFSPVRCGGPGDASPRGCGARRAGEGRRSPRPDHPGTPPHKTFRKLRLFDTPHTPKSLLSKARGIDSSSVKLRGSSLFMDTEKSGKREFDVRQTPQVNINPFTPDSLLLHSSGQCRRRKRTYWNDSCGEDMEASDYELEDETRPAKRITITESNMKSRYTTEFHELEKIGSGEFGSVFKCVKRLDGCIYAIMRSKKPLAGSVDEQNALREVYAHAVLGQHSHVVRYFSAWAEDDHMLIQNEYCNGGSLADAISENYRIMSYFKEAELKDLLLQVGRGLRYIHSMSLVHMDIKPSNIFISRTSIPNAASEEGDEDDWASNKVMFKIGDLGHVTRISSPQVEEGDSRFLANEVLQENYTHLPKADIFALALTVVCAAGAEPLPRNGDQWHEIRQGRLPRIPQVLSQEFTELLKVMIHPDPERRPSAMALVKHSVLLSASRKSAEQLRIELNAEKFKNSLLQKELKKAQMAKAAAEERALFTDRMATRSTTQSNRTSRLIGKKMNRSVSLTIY
thrombin 1536: human alpha-thrombin inhibitors, primary screen, counter-screen for coagulation protease inhibitor project, biochemical, 1536-well, fluorogenic AMC substrate. inhibition, % at 5 µM. AID 1046, 2008. Boc-VPR-AMC fluorogenic substrate cleavage. hit rate 0.26% among 220,000;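 active = inhibition at or above 40%; inactive = inhibition below 40%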
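Assay system: human alpha-thrombin enzyme. Reagent: Boc-VPR-AMC substrate, 15 µM final. Compound dosing: one concentration per compound, 5 µM, with 0.2% DMSO. Incubation: room-temperature reaction. Technique: AMC fluorescence, 355/460 nm. Measure: % inhibition relative to enzyme controls and enzyme-free blanks.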
FXIa inh: human FXIa protease inhibitors, primary screen, biochemical, 1536-well. inhibition, % at 5 µM. purified FXIa, Boc-Glu-Ala-Arg-AMC fluorogenic substrate. hit rate 0.14% among 220,000. Coagulation factor XI (Homo sapiens), P03951;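 active = inhibition of at least 40%; inactive = inhibition below 40%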;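 note: fluorescence of freed AMC excited at 355 nm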
hK5 inh: human KLK5 protease inhibitors, primary screen, biochemical, 1536-well; inhibition, % at 5 µM; hit rate 0.59% among 210,000; Kallikrein-5 (Homo sapiens), Q9Y337; recombinant hK5, fluorogenic AMC substrate cleavage;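 active = inhibition of 40% or more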
FXIIa inh: human FXIIa protease inhibitors, primary screen, biochemical, 1536-well; Coagulation factor XII (Homo sapiens), P00748; purified FXIIa, Boc-QGR-AMC fluorogenic substrate, 2 h; inhibition, % at 5 µM; hit rate 0.3% among 220,000; AID 800, 2007; in the data active = inhibition above about 40%
Wee1 stab conf: Wee1 degradation inhibitors, confirmation, cell-based, HeLa, Wee1K328M-luciferase, luminescence, triplicate; shares compounds with Wee1 stabilizer; AID 1410, 2008; hit rate 4% among 1,100; activation, % at 5 µM; HeLa Luc-Wee1K328M degradation; vehicle 0%, proteasome-blocked wells 100%; in the data active = activation above about 8.9%
A number is an active result; i = inactive; nt = not tested or not shown. An excerpt weighted towards active compounds, which were near 2.2% of everything screened.

SMILES	Wee1 stabilizer	thrombin 1536	FXIa inh	hK5 inh	FXIIa inh	Wee1 stab conf
COc1ccc(/C=N/NC(=O)CN(C2=NS(=O)(=O)c3ccccc32)c2ccccc2)cc1OC	i	i	i	i	i	nt
CC(=O)Nc1cccc(-c2cn3ccccc3n2)c1	11	i	i	i	i	i
CC(=O)c1sc(NC(=O)c2ccccc2F)nc1-c1ccccc1	14.1	i	i	i	i	i
COc1cccc(/C=N/NC(=O)CN(C2=NS(=O)(=O)c3ccccc32)c2ccccc2)c1	12.4	i	i	i	i	i
C/C(=N\NC(=O)c1csc(C)c1C)c1ccc(Cl)s1	12	i	i	i	i	i
CC(C(=O)O)n1c(-c2ccn[nH]2)n[nH]c1=S (stereo not given)	i	i	i	i	i	nt
COC(=O)C/C(O)=C(/N=Nc1cccc(C(F)(F)F)c1)C(=O)OC	i	i	i	i	i	nt
CCCCNC(=S)NNC(=O)c1c(C)nc2ccccn12	i	i	i	i	i	nt
NC(=O)C1(C(N)=O)OC1c1ccc(Cl)c(Cl)c1 (stereo not given)	i	i	i	i	i	nt
COc1cc(C(=O)N/N=C/c2ccc(OC)c(CN3CCN(c4ccc(F)cc4)CC3)c2)ccc1O	i	i	i	nt	i	nt
CCOC(=O)N1CCC(N(CCN(C)C)C(=S)Nc2ccc(OCC)cc2)CC1	i	i	i	i	i	nt
COc1cccc(Cn2cnc3c(N)c(C)c(C)cc32)c1	i	i	i	i	i	nt
CCN(CC)c1ccc(/C=N/NC(=S)NC)c(O)c1	14	i	i	nt	i	i
O=[N+]([O-])c1ccc(COc2cccc(CNc3ccc(F)cc3)c2)cc1	14.6	i	i	i	i	i
COc1cccc(CC(=O)Nc2nc3ccccc3[nH]2)c1	11.7	i	i	i	i	i
CN1N=C2c3ccccc3CCC2C1c1ccc(Cl)cc1 (stereo not given)	i	i	i	i	i	nt
O=C(Nc1ccc2c(c1)CCC2)c1ccc(F)cc1	17	i	i	i	i	i
CC(C)CN1CCN(Cc2ccc(Oc3ncccn3)cc2)CC1CCO (stereo not given)	i	i	i	i	i	nt
CCc1ccc(C2c3[nH]c4ccccc4c3CCN2C(=O)CNC(N)=O)cc1 (stereo not given)	23	i	i	nt	i	i
Cc1ccc2[nH]c(=O)c(COC(=O)c3cccs3)cc2c1	i	i	i	i	i	nt
O=[N+]([O-])c1cc(/C=N/N2CCN(Cc3ccccc3)CC2)ccc1Cl	14.5	i	i	i	i	i
CCOc1ccc(N(CC(=O)N/N=C/c2ccc(OC(C)C)cc2)S(C)(=O)=O)cc1	i	i	i	i	i	nt
O=C(Nc1nc(-c2ccccc2)cs1)c1ccc(S(=O)(=O)N2CCc3ccccc32)cc1	i	i	59	i	i	nt
CSc1nc(C)cc(Oc2ccccc2)n1	i	i	i	i	i	nt
O=C(CCC1CCCN(c2ncccn2)C1)NCc1ccc(F)c(F)c1 (stereo not given)	i	i	i	i	i	nt
SMILES	Wee1 stabilizer	thrombin 1536	FXIa inh	hK5 inh	FXIIa inh	Wee1 stab conf
CCCn1c(O)c(N=NC(=O)c2cccnc2)c2cc(Br)ccc21	i	i	i	i	i	nt
COc1ccc(C2CC(C(F)(F)F)n3ncc(C(=O)Nc4cccc(O)c4)c3N2)cc1OC (stereo not given)	13	i	i	i	i	i
CC1CC(C)CN(C(=S)SCc2nc(N)nc(Nc3ccccc3)n2)C1 (stereo not given)	11.8	i	i	i	i	i
COc1cc(NC(=O)CSc2nnc3c(n2)[nH]c2ccc(S(=O)(=O)NC(C)C)cc23)cc(OC)c1OC	i	i	i	i	i	nt
CCCN(Cc1cc2cc(C)ccc2[nH]c1=O)C(=O)c1cccc([N+](=O)[O-])c1	i	i	i	i	i	nt
O=C(c1ccc(Br)o1)N1CCc2ccccc21	13	i	i	i	i	i
COc1ccc(C(C)C)cc1S(=O)(=O)n1ccnc1C	12.8	i	i	i	i	i
CCOC(=O)c1ccc(NC(=S)Nc2cccc(N)n2)cc1	18	i	i	i	i	i
Cc1csc(SCC(=O)Nc2cc(S(=O)(=O)N3CCCC3)ccc2Cl)n1	12.6	i	i	i	i	i
CC(=O)Nc1cccc(/C(C)=N/NC(=O)c2cccc(S(=O)(=O)N3CCOCC3)c2)c1	13.6	i	i	i	i	i
CC(C)CC(=O)Nc1ccc(-c2nc3ccccc3c(=O)[nH]2)cc1	13.4	i	i	i	i	i
COc1cccc2cc(C(=O)N3CCN(C45CC6CC(CC(C6)C4)C5)CC3)c(=O)oc12	i	i	i	65	i	nt
Cc1cccc(S(=O)(=O)Nc2nc3ccccc3nc2NCc2ccc3c(c2)OCO3)c1	i	i	i	i	i	nt
CS(=O)(=O)N1CCN(c2ccccc2[N+](=O)[O-])CC1	i	i	i	i	nt	nt
O=C1c2ccccc2NC(c2ccccc2)N1Cc1ccco1 (stereo not given)	15	i	i	i	i	i
COc1ccc(CNc2nc(-c3cccnc3)nn2C(=O)c2cccs2)cc1	i	i	i	i	i	nt
Cc1cccc(C)c1NC(=O)NCCCN1CCN(c2ccccc2)CC1	11	i	i	i	i	i
COc1ccc(NC(=O)COC(=O)CCNS(=O)(=O)c2ccc(Cl)cc2)cc1	i	i	i	i	i	nt
CCNC(=O)CSc1nc2ccccc2c(=O)n1-c1cccc(OC)c1	i	i	i	i	i	nt
COC(=O)/C(C#N)=C\c1c(OC)[nH]c2ccccc12	i	i	i	i	i	nt
CCN(C(=O)COC(=O)C1CCN(S(=O)(=O)c2cccs2)CC1)c1ccccc1	i	i	i	i	i	nt
CN(Cc1nc(-c2cnccn2)no1)CC(O)c1ccccc1 (stereo not given)	12.4	i	i	nt	i	i
Cc1ccc(-n2ncc(C#N)c2N)cc1	11	i	i	i	i	i
O=S(=O)(Nc1nc2ccccc2s1)c1cnc(Cl)c(Br)c1	i	i	i	i	i	nt
CCOC(=O)c1cncc(C(=O)O)c1	i	i	i	i	i	nt
CSc1nc(N)nc(C2CC2)n1	i	i	i	i	i	nt
CCCCCSc1nnc(-c2cc(Br)ccc2N)c(=O)[nH]1	i	i	i	42	i	nt
Cn1c(CCN2CCCCC2)nc2cc(NS(=O)(=O)c3ccc(Cl)cc3)ccc21	nt	i	i	i	i	nt
CCCc1cc(=O)c2c(O)ccc(OC)c2o1	i	i	i	i	i	nt
CCC(=O)Nc1ccc(-c2cc3ccccc3oc2=O)cc1	22	i	i	i	i	i
